Source: ChEMBL document CHEMBL1212869, “Anti-HIV and antiplasmodial activity of original flavonoid derivatives” (Bioorg Med Chem, 2010)

How the values were obtained:
THP-1 = assay: Cytotoxicity against human THP1 cells using propidium iodide staining after 72 hrs by flow cytometry; type: cell-based; settings: THP-1, 72 h
[1] = test system: Human immunodeficiency virus 2; assay: Antiviral activity against HIV2 ROD infected in human MT4 cells assessed as inhibition of virus-induced cytopathic effect after 4 days by MTT assay; type: functional, organism-based; settings: Human immunodeficiency virus 2, ISOLATE ROD, MT4, 96 h
[2] = test system: Human immunodeficiency virus 1; assay: Antiviral activity against HIV1 3B infected in human MT4 cells assessed as inhibition of virus-induced cytopathic effect after 4 days by MTT assay; type: functional, organism-based; settings: Human immunodeficiency virus 1, 3B, MT4, 96 h
[3] = Selectivity index, ratio of CC50 for human MT4 cells to IC50 for HIV2 ROD; type: functional
How it was run: (§1)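 Selectivity index was calculated as the MT-4 CC50 from uninfected cells divided by the IC50 against HIV-1 IIIB or HIV-2 ROD. Both values came from the 4-day MTT cytopathic-effect assays.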

[4] = Cytotoxicity against human MT4 cells after 4 days by MTT assay; type: cell-based
How it was run: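 Uninfected MT-4 cells were run in parallel with the antiviral test under the same conditions: 10⁵ cells/mL, serial compound dilutions from DMSO stocks, 4 days at 37 °C. Viability was read by MTT. CC50 is the concentration that lowers viability of uninfected cells by 50%.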

Plasmodium falciparum = assay: Antiplasmodial activity against chloroquine-resistant Plasmodium falciparum W2 infected in human A+ erythrocytes assessed as inhibition of parasite proliferation after 48 hrs; type: functional, organism-based; settings: W2, 48 h
How it was run: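 W2 parasites were cultured in RPMI 1640 with 25 mM HEPES, 25 mM NaHCO3 and 10% A+ human serum at 2.5% hematocrit, at 37 °C under 10% O2/6% CO2/84% N2. After 48 h exposure without medium change, cells were stained with hydroethidine (0.05 mg/mL in PBS, 20 min, dark, 37 °C). Parasitaemia was read by flow cytometry. IC50 came from three independent experiments.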

[5] = Selectivity index, ratio of CC50 for human MT4 cells to IC50 for HIV1 3B; type: functional; how it was run: as §1
[6] = Selectivity index, ratio of IC50 for human THP1 cells to IC50 for chloroquine-resistant Plasmodium falciparum W2; type: toxicity, cell-based, THP-1; settings: read-out: Selectivity Index

Structure (SMILES)	IC50 (THP-1)	IC50 [1]	IC50 [2]	Selectivity Index [3]	CC50 at 96 h [4]	IC50 (Plasmodium falciparum)	Selectivity Index [5]	selectivity ratio [6]
COc1c(-c2cccc(C(F)(F)F)c2)oc2ccc(N)cc2c1=O	33 µM	57.6 µM	50.4 µM	1.3	73.1 µM	> 33 µM	1.5	–
O=c1[nH]cnc2c1ncn2[C@H]1CC[C@@H](CO)O1 [DIDANOSINE]	–	–	–	>195	> 529 µM	–	>98	–
COc1c(-c2ccccc2F)oc2ccc(N)cc2c1=O	> 125 µM	234 µM	44.7 µM	–	234 µM	23 µM	5.2	> 5.4
COc1ccccc1-c1oc2ccc(NC(C)=O)cc2c(=O)c1O	> 125 µM	385 µM	385 µM	–	385 µM	50 µM	–	> 2.5
CC(=O)Nc1ccc(O)c(C(=O)/C=C/c2ccc(C(F)(F)F)cc2)c1	15.5 µM	21.1 µM	21.1 µM	–	21.1 µM	11.6 µM	–	1.3
COc1ccccc1-c1oc2ccc(N)cc2c(=O)c1O	102 µM	222 µM	222 µM	–	222 µM	46 µM	–	2.2
COc1ccc(-c2oc3ccc(N)cc3c(=O)c2OC)cc1	21 µM	58.2 µM	200 µM	3.4	200 µM	> 21 µM	–	–
CC(=O)Nc1ccc2oc(-c3cccc(F)c3)cc(=O)c2c1	> 125 µM	240 µM	240 µM	–	240 µM	50 µM	–	> 2.5
COc1ccc(/C=C/C(=O)c2cc(NC(C)=O)ccc2O)cc1	59.2 µM	38.7 µM	38.7 µM	–	38.7 µM	6.7 µM	–	8.8
COc1c(-c2ccc(C(F)(F)F)cc2)oc2ccc(NC(C)=O)cc2c1=O	> 125 µM	332 µM	332 µM	–	332 µM	39 µM	–	> 3.2
CC(=O)Nc1ccc(O)c(C(=O)/C=C/c2ccccc2F)c1	> 125 µM	33.8 µM	33.8 µM	–	33.8 µM	12.3 µM	–	> 10.2
COc1ccccc1-c1oc2ccc(NC(C)=O)cc2c(=O)c1OC	108 µM	154 µM	154 µM	–	154 µM	16 µM	–	6.7
CC(=O)Nc1ccc(O)c(C(=O)/C=C/c2ccccc2)c1	85.5 µM	49.8 µM	49.8 µM	–	49.4 µM	15.9 µM	–	5.4
COc1ccc(-c2cc(=O)c3cc(N)ccc3o2)cc1	124 µM	240 µM	240 µM	–	240 µM	35 µM	–	3.5
COc1c(-c2cccc(F)c2)oc2ccc(N)cc2c1=O	34 µM	60.7 µM	112 µM	1.9	112 µM	> 34 µM	–	–
COc1c(-c2ccccc2)oc2ccc(N)cc2c1=O	74 µM	126 µM	126 µM	–	126 µM	20 µM	–	3.7

Structure (SMILES)	IC50 (THP-1)	IC50 [1]	IC50 [2]	Selectivity Index [3]	CC50 at 96 h [4]	IC50 (Plasmodium falciparum)	Selectivity Index [5]	selectivity ratio [6]
COc1ccccc1/C=C/C(=O)c1cc(NC(C)=O)ccc1O	> 125 µM	37.8 µM	37.8 µM	–	37.8 µM	13.4 µM	–	> 9.3
Nc1ccc2oc(-c3cccc(F)c3)cc(=O)c2c1	> 125 µM	58.4 µM	61.1 µM	4.6	269 µM	> 50 µM	4.4	–
COc1c(-c2cccc(F)c2)oc2ccc(NC(C)=O)cc2c1=O	> 125 µM	210 µM	210 µM	–	210 µM	49 µM	–	> 2.6
COc1c(-c2ccccc2)oc2ccc(NC(C)=O)cc2c1=O	> 125 µM	200 µM	200 µM	–	200 µM	18 µM	–	> 6.9
COc1c(-c2ccc(F)cc2)oc2ccc(NC(C)=O)cc2c1=O	> 125 µM	317 µM	317 µM	–	317 µM	23 µM	–	> 5.4
COc1ccccc1-c1oc2ccc(N)cc2c(=O)c1OC	116 µM	229 µM	229 µM	–	229 µM	7.7 µM	–	15.1
COc1c(-c2cccc(C(F)(F)F)c2)oc2ccc(NC(C)=O)cc2c1=O	52 µM	201 µM	201 µM	–	201 µM	19 µM	–	2.7
Cc1ccnc2c1NC(=O)c1cccnc1N2C1CC1 [NEVIRAPINE]	–	15 µM	0.03 µM	46	–	–	–	–
COc1c(-c2ccccc2F)oc2ccc(NC(C)=O)cc2c1=O	> 125 µM	180 µM	180 µM	–	180 µM	15 µM	–	> 8.3
COc1ccccc1-c1cc(=O)c2cc(N)ccc2o1	74 µM	198 µM	88 µM	–	198 µM	50 µM	2.3	1.5
COc1c(-c2ccc(C(F)(F)F)cc2)oc2ccc(N)cc2c1=O	–	47.7 µM	290 µM	6.1	290 µM	26 µM	–	–
COc1c(-c2ccc(F)cc2)oc2ccc(N)cc2c1=O	36 µM	141 µM	141 µM	–	141 µM	33 µM	–	1.1
Cc1cn([C@H]2C[C@H](N=[N+]=[N-])[C@@H](CO)O2)c(=O)[nH]c1=O [ZIDOVUDINE]	–	–	0.005 µM	–	93.5 µM	–	>17990	–
CC(=O)Nc1ccc(O)c(C(=O)/C=C/c2ccc(F)cc2)c1	68.8 µM	41.1 µM	41.1 µM	–	41.1 µM	16.9 µM	–	4.1
COc1cccc(/C=C/C(=O)c2cc(NC(C)=O)ccc2O)c1	93.7 µM	40 µM	40 µM	–	40 µM	13.2 µM	–	7.1
